Measured values taken from ChEMBL document CHEMBL4673223, “Synthesis, Biological, and Structural Explorations of New Zwitterionic Derivatives of 14- O-Methyloxymorphone, as Potent μ/δ Opioid Agonists and Peripherally Selective Antinociceptives” (J Med Chem, 2019).
The source made the active and inactive calls. No cut-off for these calls is given here.

Legend:
[1] = target: Delta-type opioid receptor (Homo sapiens) (UniProt P41143); assay: Displacement of [3H]diprenorphine from human DOR expressed in CHO cell membranes incubated for 60 mins liquid scintillation counting assay; conditions: Cell membrane, filed as agonist
Chain of Delta-type opioid receptor (Homo sapiens) (P41143 whole entry): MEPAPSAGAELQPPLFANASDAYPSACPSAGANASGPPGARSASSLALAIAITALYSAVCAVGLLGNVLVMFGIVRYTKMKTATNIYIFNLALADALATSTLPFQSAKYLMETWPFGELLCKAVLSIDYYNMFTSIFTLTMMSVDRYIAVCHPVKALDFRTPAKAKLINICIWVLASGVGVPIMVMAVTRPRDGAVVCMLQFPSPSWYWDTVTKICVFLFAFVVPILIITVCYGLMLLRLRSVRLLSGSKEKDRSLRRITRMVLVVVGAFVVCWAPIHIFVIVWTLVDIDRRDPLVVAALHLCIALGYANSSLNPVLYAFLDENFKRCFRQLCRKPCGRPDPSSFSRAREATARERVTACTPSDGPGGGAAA
Outline: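 Membranes from CHO cells expressing human DOR (15–20 μg) in 50 mM Tris-HCl, pH 7.4, were incubated with 0.2 nM [3H]diprenorphine and varied test concentrations for 60 min at 25 °C. Nonspecific binding was set with 1–10 μM unlabeled diprenorphine. Samples were GF/C filtered and scintillation counted.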

[2] = target: Delta-type opioid receptor (Rattus norvegicus, UniProt P33533); assay: Displacement of [3H][Ile5,6]deltorphin II from delta opioid receptor in rat brain membranes incubated for 45 mins by liquid scintillation counting method; assay type: cell membranes, Membrane
Chain of Delta-type opioid receptor (P33533 whole entry): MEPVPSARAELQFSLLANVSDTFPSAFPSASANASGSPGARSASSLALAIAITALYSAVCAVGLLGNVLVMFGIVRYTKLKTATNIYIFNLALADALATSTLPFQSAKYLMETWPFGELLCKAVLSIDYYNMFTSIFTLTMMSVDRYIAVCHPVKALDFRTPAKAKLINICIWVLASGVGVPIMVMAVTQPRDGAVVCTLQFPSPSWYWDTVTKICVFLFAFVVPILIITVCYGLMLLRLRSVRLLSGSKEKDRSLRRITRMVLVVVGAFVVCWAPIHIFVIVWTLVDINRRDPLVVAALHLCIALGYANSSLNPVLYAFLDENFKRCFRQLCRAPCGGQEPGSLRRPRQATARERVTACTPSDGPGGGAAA
Outline: (§1)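 Rat brain membranes (cerebella removed; 0.3–0.5 mg protein) in 50 mM Tris-HCl, pH 7.4, were incubated 45 min at 35 °C with 1 nM [3H]DAMGO (MOR) or 0.5 nM [3H][Ile5,6]deltorphin II (DOR) plus varied test concentrations. Nonspecific binding was set with 10 μM naloxone. Samples were GF/C filtered, washed and scintillation counted. Ki was obtained by Cheng–Prusoff; duplicates, 3–4 experiments.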

[3] = target: Kappa-type opioid receptor (Cavia porcellus, UniProt P41144); assay: Displacement of [3H]U69,593 from kappa opioid receptor in guinea-pig brain membranes incubated for 30 mins by liquid scintillation counting method; assay type: cell membranes, Membrane
Chain of Kappa-type opioid receptor (P41144 whole entry): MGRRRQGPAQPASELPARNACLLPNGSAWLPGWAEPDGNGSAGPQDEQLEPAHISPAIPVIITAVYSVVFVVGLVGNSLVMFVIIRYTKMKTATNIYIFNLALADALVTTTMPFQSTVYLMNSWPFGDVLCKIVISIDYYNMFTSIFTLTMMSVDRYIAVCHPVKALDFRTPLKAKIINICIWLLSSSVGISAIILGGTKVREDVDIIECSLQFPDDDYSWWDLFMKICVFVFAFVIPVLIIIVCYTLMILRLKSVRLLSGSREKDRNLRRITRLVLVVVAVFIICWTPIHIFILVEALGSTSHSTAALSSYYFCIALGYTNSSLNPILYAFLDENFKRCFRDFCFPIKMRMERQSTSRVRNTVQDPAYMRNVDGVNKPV
Outline: (§2)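 Guinea-pig brain membranes (0.3–0.5 mg protein) in 50 mM Tris-HCl, pH 7.4, were incubated with 1 nM [3H]U69,593 for 30 min at 30 °C, with 10 μM naloxone defining nonspecific binding. MOR was measured on rat brain membranes with 1 nM [3H]DAMGO for 45 min at 35 °C. Samples were filtered and scintillation counted, and Ki was obtained by Cheng–Prusoff; duplicates, 3–4 experiments.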

[4] = Selectivity index, ratio of Ki for displacement of [3H]U69,593 from kappa opioid receptor in guinea-pig brain membranes to Ki for displacement of [3H]DAMGO from mu opioid receptor in rat brain membranes; assay type: cell membranes; outline: as §2
Rattus norvegicus = organism: Rattus norvegicus; assay: Selectivity index, ratio of Ki for displacement of [3H][Ile5,6]deltorphin II from delta opioid receptor in rat brain membranes to Ki for displacement of [3H]DAMGO from mu opioid receptor in rat brain membranes; assay type: cell membranes; outline: as §1
Mus musculus = assay: Antinociceptive activity in CD1 mouse assessed as inhibition of the writhing response at 200 ug/kg, sc and co-administered with 1 mg/kg naloxone methiodide and measured after 30 mins post dose by acetic acid-induced writhing assay; assay type: functional, organism-based; conditions: dose 200.0 µg/kg
Outline: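 Male CD1 mice (30–35 g) received the agonist sc in saline (10 μL/g) together with sc naloxone methiodide 1 mg/kg. At 25 min, 0.6% acetic acid was given ip, and writhes were counted over a 10 min observation period (30 min post-dose). Results were expressed as mean writhes versus saline control and agonist-alone groups; n = 6–7 mice per group; ANOVA with Tukey post hoc.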

Mu-type opioid receptor = Mu-type opioid receptor (Rattus norvegicus, UniProt P33535); assay: Displacement of [3H]DAMGO from mu opioid receptor in rat brain membranes incubated for 45 mins by liquid scintillation counting method; assay type: cell membranes, Membrane; outline: as §1
Chain of Mu-type opioid receptor (P33535 whole entry): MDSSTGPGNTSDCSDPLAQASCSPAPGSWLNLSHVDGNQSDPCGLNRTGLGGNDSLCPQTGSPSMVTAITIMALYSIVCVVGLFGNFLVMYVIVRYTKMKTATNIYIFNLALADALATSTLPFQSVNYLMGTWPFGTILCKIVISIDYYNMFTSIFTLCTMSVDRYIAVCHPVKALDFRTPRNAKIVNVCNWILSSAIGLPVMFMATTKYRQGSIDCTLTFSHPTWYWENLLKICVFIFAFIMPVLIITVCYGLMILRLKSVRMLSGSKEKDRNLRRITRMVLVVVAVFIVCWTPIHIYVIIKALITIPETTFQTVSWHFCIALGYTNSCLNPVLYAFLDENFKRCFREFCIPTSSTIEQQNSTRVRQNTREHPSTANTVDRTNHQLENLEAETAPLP

SMILES | Activity [1] | Ki [2] | Ki [3] | Ratio Ki [4] | Ratio Ki (Rattus norvegicus) | Activity (Mus musculus) | Ki (Mu-type opioid receptor)
CO[C@@]12CC[C@@H](N[C@@H](C)C(=O)O)[C@@H]3Oc4c(O)ccc5c4[C@@]31CCN(C)[C@@H]2C5 | Active | 7.71 nM | 63.7 nM |  |  |  | 
CO[C@@]12CC[C@@H](N[C@@H](Cc3c[nH]c4ccccc34)C(=O)O)[C@@H]3Oc4c(O)ccc5c4[C@@]31CCN(C)[C@@H]2C5 | Active |  |  | 13 | 1.8 | inactive | 
CO[C@@]12CC[C@@H](N[C@@H](Cc3ccccc3)C(=O)O)[C@@H]3Oc4c(O)ccc5c4[C@@]31CCN(C)[C@@H]2C5 | Active | 1.03 nM | 151 nM | 59 | 0.4 |  | 2.58 nM
CO[C@@]12CC[C@H](N[C@@H](Cc3ccccc3)C(=O)O)[C@@H]3Oc4c(O)ccc5c4[C@@]31CCN(C)[C@@H]2C5 | Active |  | 28.5 nM | 30 | 3.9 |  | 0.95 nM
CO[C@@]12CC[C@@H](NCC(=O)NCC(=O)O)[C@@H]3Oc4c(O)ccc5c4[C@@]31CCN(C)[C@@H]2C5 | Active |  |  | 44 | 1.6 | inactive | 
